# PvdQ acylase: P. aeruginosa PvdQ acylase inhibitors, primary screen, biochemical, fluorescence, plate reader and imaging, single point. PvdQ acylase [Pseudomonas aeruginosa LESB58]. purified PvdQ acylase. inhibition, % at 10 µM. 340,000 compounds, 0.063% hits. AID 488965, 2010; in the data active means inhibition above about 30%, passing the limit was not always enough;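 further: 0% = vehicle neutral wells and 100% = reference inhibitor wells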
# CaV13 ICDI inh: Disruptors of the CACNA1D IQ motif to Ca2+-dependent inactivation inhibitor domain association, primary screening, Förster resonance energy transfer in intact living …; inhibition, % at 12.3 µM; HEK cells, CFP/YFP FRET ICDI-IQ, plate reader, 10 min; percent FRET-ratio fall versus neutral wells; 340,000 compounds, 0.098% hits;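 active means mean replicate inhibition of at least 30% and at least 1% of replicates passing that level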;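 further: 0% = median of the neutral control wells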
# ERAP1 inh: human ERAP1 aminopeptidase inhibitors, primary screen, biochemical, single point, plate reader; Endoplasmic reticulum aminopeptidase 1 (Homo sapiens), Q9NZ08; recombinant ERAP1, Leu-AMC fluorescence, 60 min; inhibition, % at 10.7 µM; 340,000 compounds, 0.15% hits;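 active means mean replicate inhibition of at least 30%, or all replicates individually reaching that 30% level; inactive means mean below 30% and not every replicate reaching it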;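 further: 0% = neutral control wells and 100% = L-leucinethiol positive control wells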
# Target sequence (Q9NZ08 whole entry, looked up): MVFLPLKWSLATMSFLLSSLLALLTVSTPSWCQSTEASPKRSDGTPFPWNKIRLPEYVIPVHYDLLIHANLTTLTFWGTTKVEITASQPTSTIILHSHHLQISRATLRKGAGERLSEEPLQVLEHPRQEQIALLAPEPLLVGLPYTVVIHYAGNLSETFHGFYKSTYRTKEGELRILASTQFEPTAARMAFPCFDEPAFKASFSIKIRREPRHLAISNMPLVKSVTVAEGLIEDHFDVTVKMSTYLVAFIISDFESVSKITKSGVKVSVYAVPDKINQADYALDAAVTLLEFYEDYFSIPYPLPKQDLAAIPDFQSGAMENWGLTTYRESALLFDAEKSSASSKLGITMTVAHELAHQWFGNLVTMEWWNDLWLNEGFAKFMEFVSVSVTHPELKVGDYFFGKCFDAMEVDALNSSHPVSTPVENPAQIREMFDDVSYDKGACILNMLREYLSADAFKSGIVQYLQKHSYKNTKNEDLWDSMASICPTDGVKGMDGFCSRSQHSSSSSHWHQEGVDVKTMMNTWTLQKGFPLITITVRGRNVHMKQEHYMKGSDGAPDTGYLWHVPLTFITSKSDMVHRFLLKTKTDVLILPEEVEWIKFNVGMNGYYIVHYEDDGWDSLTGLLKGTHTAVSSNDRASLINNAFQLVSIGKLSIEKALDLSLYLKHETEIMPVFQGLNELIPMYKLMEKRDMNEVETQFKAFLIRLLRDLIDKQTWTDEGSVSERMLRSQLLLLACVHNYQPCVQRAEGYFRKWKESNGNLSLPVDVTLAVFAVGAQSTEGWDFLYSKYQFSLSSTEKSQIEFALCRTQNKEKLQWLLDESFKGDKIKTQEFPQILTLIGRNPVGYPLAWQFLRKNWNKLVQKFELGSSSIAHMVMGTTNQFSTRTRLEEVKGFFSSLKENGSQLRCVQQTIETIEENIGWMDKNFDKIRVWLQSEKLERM
# XiGFP reactiv: activators of inactive X chromosome reactivation, primary screen, imaging, XiGFP fibroblasts, GFP high-content imaging, set 2; XiGFP mouse fibroblasts, % GFP-positive cells imaging, 3 d; cells co-treated with 5-aza-dC sensitizer; scaled so ellipticine positive control = 100%; activation, % at 7.58 µM; 360,000 compounds, 0.055% hits;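 active means mean normalized replicate activation at least 10% and every replicate at or above 10%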;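 further: 0% = median of on-plate neutral control wells and 100% = ellipticine 6 µM median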
#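 Material: XiGFP fibroblasts, SV40-immortalized; Buffer or medium: DMEM containing 5-aza-dC; Compound dosing: single point; Times: 3 days compound exposure.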
# The depositor's hits bear a star; . = no result shown; + = active, no number; ! = repeats disagree. Shown are actives, neighbours in structure and some others; about 0.27% of the full set was active somewhere.
SMILES,PvdQ acylase,CaV13 ICDI inh,ERAP1 inh,XiGFP reactiv
COc1ccc(-c2cc(=O)c3ccccc3s2)cc1,41*,-7,1,.
O=c1[nH]c(=O)c2nc(-c3ccc(Cl)cc3)cnc2[nH]1,9,100*,-21,0
CC[n+]1c(C)cc(C)n1-c1ccccc1,-14,-5,102*,0
Cn1c(-c2ccccc2)cc(=NNS(C)(=O)=O)c2cc(S(=O)(=O)O)ccc21,.,-6,37*,0
O=C(O)CCC(=O)Nc1ccc(SSc2ccc(NC(=O)CCC(=O)O)cc2)cc1,-3,-18,38*,0
CC(=O)N(C)C[C@@H]1Oc2c(cccc2N(C)C)C(=O)N(C)C[C@@H]1C,.,.,.,0
O=C(O)c1cc2nccc(-c3ccco3)n2n1,39*,-2,-10,0
O=C(C[C@@H]1C[C@@H]2c3cc(NC(=O)NC4CCCC4)ccc3O[C@@H]2[C@H](CO)O1)NCc1ccccc1,.,.,.,0
N#CC(Sc1ccccn1)c1ccc(Cl)cc1 (stereo not given),48*,-6,8,0
Cc1cccn2c(=O)c(/C=C(\C#N)C(=O)NC3CCS(=O)(=O)C3)c(N3CC(C)OC(C)C3)nc12 (stereo not given),-9,3,-156,0
Cc1cccc(-c2cccc3[nH]c4c(c23)CCN2C(=O)[C@H]3[C@H](C)ON(C)[C@H]3C[C@@H]42)c1,.,-9,2,48*
COc1ccc(Oc2nc(Oc3ccc(OC)cc3)nc(Oc3ccc(OC)cc3)n2)cc1,-1,-5,.,.
CCOc1ccc(C(=O)Nc2cccc(C)n2)cc1,51*,-3,.,.
CC[C@H]1CC=CC[C@H](C)Oc2ccccc2C(=O)N(C)[C@@H](C(C)C)C(=O)N1 (mixture of isomers),.,.,.,0
CN(C)C(=O)c1ccc(-c2ccc([C@@H]3[C@@H](C#N)N(C(=O)C4CC4)[C@H]3CO)cc2)cc1,.,.,5,0
COc1ccc2c(c1)c(/C=N/Nc1nc3ccccc3[nH]1)c(C)n2C,-14,-4,3,17*
CC(NC(=O)/C(C#N)=C/c1ccc([N+](=O)[O-])o1)c1ccccc1 (stereo not given),7,-3,4,43*
COCCN(C(=O)c1c(C)noc1C)c1c(N)n(CC(C)C)c(=O)[nH]c1=O,-18,-4,83*,0
CCCN1[C@@H]2c3ccc(-c4cccnc4)c(=O)n3C[C@H]1[C@H](CO)[C@H]2C(=O)NCCc1cn(C)cn1,.,.,55*,0
COc1ccc(S(=O)(=O)N2CCC3(CC2)CN(C(=O)CN(C)C)[C@@H](CO)c2c3c3ccc(OC)cc3n2C)cc1,.,.,-2,0
C[C@@H]1CCc2cnnn2COC[C@H](Cc2ccccc2)NC1=O,.,.,.,0
CC1CN(C(=O)CCC(=O)NCCc2ccccc2)c2ccccc2O1 (stereo not given),-1,-6,7,0
CC(C)c1ccc(/C=C2\Oc3c(ccc(O)c3CN3CCN(C)CC3)C2=O)cc1,-13,+,3,0
Cc1ccc(NC(=O)COc2ccc(-c3nnco3)cc2)cc1S(=O)(=O)N1CCOCC1,-11,-7,.,23*
CCc1nnc(NC(=O)c2ccc(-c3ccc(Cl)cc3)o2)s1,-9,.,.,.
SMILES,PvdQ acylase,CaV13 ICDI inh,ERAP1 inh,XiGFP reactiv
CCn1c(Cl)c(C=O)s/c1=N\S(=O)(=O)c1ccccc1,7,-3,0,35*
O=C(CN1C(=O)C2C3C=CC(C4CC34)C2C1=O)Oc1ccccc1 (stereo not given),34*,-15,-3,0
CCN1C(=O)c2cccc3c(S(=O)(=O)N(C)C)ccc1c23,.,42*,23,1
COCC#Cc1cnc2c(c1)C(=O)N([C@H](C)CO)C[C@H](C)[C@@H](CN(C)S(C)(=O)=O)O2,.,.,1,0
Cn1c(=O)c2[nH]c(-c3ccc(S(=O)(=O)O)cc3)nc2n(C)c1=O,14,-7,1,23*
Cc1ccc(NC(=O)c2cccc(N3C(=O)C4C5CCC(C5)C4C3=O)c2)c(C)c1 (stereo not given),-1,-5,.,0
CCC(=O)N1CC2(C1)CN(Cc1ccc(OC)cc1)[C@@H](CO)c1[nH]c3cc(OC)ccc3c12,.,.,.,0
C[C@H]1CN([C@@H](C)CO)C(=O)c2cccc(NS(=O)(=O)c3ccc(F)cc3)c2O[C@@H]1CN(C)C(=O)Nc1ccccc1,.,.,-1,-1
COc1ccc(C(C#N)c2ccc(Cl)nn2)cc1 (stereo not given),46*,-6,2,0
CN(C)c1ccc(/C=C/c2ccc3ccccc3n2)cc1,0,.,0,.
O=CNc1ccc2c3c(cccc13)-c1ccccc1-2,-11,-12,-4,55*
O=C(NC1CCC1)[C@@H]1[C@@H](CO)[C@@H]2Cn3c(ccc(-c4ccccc4)c3=O)[C@H]1N2Cc1cocn1,.,.,-1,0
O=C(C[C@@H]1C[C@H]2c3cc(NC(=O)C4CCC4)ccc3O[C@H]2[C@H](CO)O1)NCc1cccc(F)c1,.,.,-5,0
COc1cc(/C=C(\C#N)C(=O)NC(C)C)cc(Cl)c1O,20,48*,3,0
Cc1ccc(/C=C2\Oc3c(ccc(O)c3CN3CCN(CCO)CC3)C2=O)cc1,10,-19,7,0
CC(=O)N(C)C[C@@H]1Oc2ccc(N(C)C)cc2C(=O)N(C)C[C@H]1C,.,.,.,0
CCCC(=O)N1CCC2(CC1)CN(C(=O)CN1CCOCC1)[C@@H](CO)c1c2c2ccc(OC)cc2n1C,.,.,.,0
Cc1c(C(=O)NCc2cccc([N+](=O)[O-])c2)sc(=O)n1Cc1cccc(F)c1,.,63*,.,0
Cc1ccccc1/C=C/c1cc[n+](C)cc1,-15,4,31*,0
C[C@H](CO)N1C[C@H](C)[C@@H](CN(C)C(=O)NC2CCCCC2)Oc2c(NC(=O)Cn3cnnn3)cccc2C1=O,.,.,.,0
C[C@H](CO)N1C[C@H](C)[C@@H](CN(C)C(=O)CN(C)C)Oc2ncc(C#Cc3ccccc3)cc2C1=O,.,.,-1,-1
C[C@H](CO)N1C[C@H](C)[C@H](CN(C)Cc2ccc(Oc3ccccc3)cc2)Oc2ccc(NS(=O)(=O)c3cccs3)cc2C1=O,.,.,5,0
Cc1ccc2c(c1)N(C(=O)CCC(=O)NCCN1CCOCC1)CC(C)O2 (stereo not given),-12,-6,5,0
CN1C[C@@H]2[C@H](c3ccccc31)[C@@H](CO)N2Cc1ccccc1,.,.,-2,0
CCc1nc(Nc2ccc(OC)cc2OC)c2oc3ccccc3c2n1,10,-19,32*,0
CN1CCCC1CCNc1ccc2sc3ccccc3c(=O)c2c1 (stereo not given),9,-29,.,9
COc1ccc(N=C(C)C2=C(O)CSC2=O)cc1,44*,-6,4,.
CCn1c(=O)cc(OCC(=O)O)c2ccccc21,-14,-5,.,.

# Bioassay records: PubChem BioAssay, Broad Institute
